PMC11364305 (Annals of African Medicine, 2024)
≈ marks a conversion by molar mass, not a printed value. Entries after “also recorded” stand apart in the source; their conditions may differ. Where two headings read alike, the source gives them in different places.

Columns and labels:
[1] = tested on: C. neoformans (clinical isolate CN); experiment: Disc diffusion assay, clinical isolate CN; assay type: cell-based, Cryptococcus neoformans; conditions: 37°C, 48 h, mean±SD; for Diameter of zone of inhibition: 10 μL of essential oil or active compound per disc
Procedure, shortened: (§1)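 Per CLSI M44-A2, modified. Strains were kept on SDA slants at 4°C and subcultured in SDB before use. 100 µl of cell suspension (1.5 × 10^8 cfu/ml) was spread on SDA. Plates got antifungal drug discs (10–20 µg/disc) or 8 mm paper discs soaked with 10 µl of oil or test compound, then incubated at 37°C for 48 h. Inhibition-zone diameter (mm) was recorded in triplicate as mean ± SD.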

[2] = tested on: C. neoformans MTCC4424; experiment: Disc diffusion assay, MTCC4424; assay type: cell-based, Cryptococcus neoformans; conditions: 37°C, 48 h, mean±SD; for Diameter of zone of inhibition: 10 μL of essential oil or active compound per disc
Procedure, shortened: as §1

[3] = tested on: C. neoformans (clinical isolate CN); experiment: Broth microdilution MIC/MFC, clinical isolate CN; assay type: cell-based; conditions: Cryptococcus neoformans
[4] = tested on: C. neoformans MTCC4424; experiment: Broth microdilution MIC/MFC, MTCC4424; assay type: cell-based; conditions: Cryptococcus neoformans; for MFC: MTCC4424
[5] = Cytotoxicity; assay type: cell-based; conditions: red blood cell suspension (4% RBC from defibrinated blood), pH 7
[6] = tested on: Cryptococcus neoformans test strains (CN and CN MTCC4424); experiment: Broth microdilution, text statements for both test strains; assay type: cell-based
[7] = tested on: CN and CN MTCC4424 strains; experiment: Checkerboard test, text statements for both test strains; assay type: cell-based, Cryptococcus neoformans; conditions: for Interaction with fluconazole: checkerboard, CN and CN MTCC4424
[8] = tested on: Cryptococcus neoformans test strains (CN and CN MTCC4424); experiment: Disc diffusion, text statements for both test strains; assay type: cell-based; conditions: oils/compounds, against the test strains
Procedure, shortened: as §1

[9] = tested on: C. neoformans CN; experiment: Checkerboard microtiter test with fluconazole, CN; assay type: cell-based, Cryptococcus neoformans; conditions: for MIC: Cryptococcus neoformans, 48 h, read-out: MIC of agent alone; for Lowering of own MIC: in combination with fluconazole, against CN
[10] = tested on: C. neoformans MTCC4424; experiment: Checkerboard microtiter test with fluconazole, MTCC4424; assay type: cell-based, Cryptococcus neoformans; conditions: for MIC: Cryptococcus neoformans, MTCC4424, 48 h, read-out: MIC of agent alone
[11] = tested on: red blood cell (RBC); experiment: Cytotoxicity; assay type: cell-based; conditions: 0.1% (v/v) Triton X-100
[12] = Cryptococcus neoformans, MTCC4424, read-out: MIC, oils/compounds, against the test strains
[13] = oils/compounds, against the test strains
[14] = CD-FLC combination (cinnamaldehyde + fluconazole)
[15] = EL-FLC combination (eugenol + fluconazole)

Row | Compound | MIC ([3]; 24 h) [µg/mL] | MIC ([4]; MTCC4424, 24 h) [µg/mL] | MIC [6, 12] [µg/mL] | MIC [6, 13] [µg/mL] | Reduction of MICs in combination with fluconazole [7] | MIC [9] [µg/mL] | MIC [10] [µg/mL] | Diameter of zone of inhibition [1] [mm] | Diameter of zone of inhibition [2] [mm] | hemolysis at 2 h, 25 μg/mL [5] [%] | hemolysis at 2 h, 50 μg/mL [5] [%] | hemolysis at 2 h, 100 μg/mL [5] [%] | hemolysis at 2 h, 200 μg/mL [5] [%] | hemolysis at 2 h, 400 μg/mL [5] [%] | hemolysis at 2 h, 800 μg/mL [5] [%] | hemolysis at 2 h, 1600 μg/mL [5] [%] | hemolysis at 2 h, 3200 μg/mL [5] [%] | Interaction with fluconazole [7] | zone of inhibition [8] [mm] | MFC [3] [µg/mL] | other results
1 | CC(C)=CCCC(C)=CC=O (mixture of isomers) [CT, Citral] | 800 | 1600 | 400 to 1600 | 400 to 1600 | up to 8 fold |  |  | 25.33±2.05 | 22.66±1.24 | 1.78 ± 0.16 | 2.86 ± 0.15 | 3.8 ± 0.18 | 4.29 ± 0.12 | 4.51 ± 0.13 | 5.98 ± 0.21 | 6.96 ± 0.1 | 17.6 ± 1.04 | less synergistic; also recorded: synergy | > 15 |  | 
2 | O=C/C=C/c1ccccc1 [CD, Cinnamaldehyde] | 100 (≈ 757 µM) | 100 (≈ 757 µM) | 100 (≈ 757 µM) | 100 to 200 | up to 32 fold | 100 | 100 | 48.33±3.39 | 45.66±2.49 | 1.84 ± 0.19 | 2.87 ± 0.07 | 3.39 ± 0.12 | 3.96 ± 0.05 | 4.4 ± 0.17 | 5.06 ± 0.2 | 6.22 ± 0.19 | 18.1 ± 0.4 | synergistic interaction | > 15 |  | MIC of agent in combination [9, 14]: 12.50 µg/mL; Lowering of own MIC [9]: 8 folds; MIC of agent in combination [10, 14]: 12.50 µg/mL
3 | Triton X-100 [reference compound] |  |  |  |  |  |  |  |  |  |  |  |  |  |  |  |  |  |  |  |  | hemolysis (positive control) [11]: 100%
4 | CCC(C)n1ncn(-c2ccc(N3CCN(c4ccc(OCC5COC(Cn6cncn6)(c6ccc(Cl)cc6Cl)O5)cc4)CC3)cc2)c1=O (stereo not drawn) [ITC, Itraconazole] |  |  |  |  |  |  |  |  |  |  |  |  |  |  |  |  |  |  |  | 128 (≈ 181 µM) | MIC ([3]; 48 h): 64 µg/mL (≈ 90.7 µM); MFC [4]: 256 µg/mL (≈ 363 µM); MIC ([4]; MTCC4424, 48 h): 128 µg/mL (≈ 181 µM); MIC range (resistance to azoles) ([6]; antifungal drugs, both test strains): 64 to 256 µg/mL
5 | CC(=O)N1CCN(c2ccc(OCC3COC(Cn4ccnc4)(c4ccc(Cl)cc4Cl)O3)cc2)CC1 (stereo not drawn) [KTC, Ketoconazole] |  |  |  |  |  |  |  |  |  |  |  |  |  |  |  |  |  |  |  | 0.5 (≈ 0.941 µM) | Diameter of the zone of inhibition ([1]; antifungal drugs 10 μg/disc): 19.33±1.24 mm; MIC ([3]; 48 h): 0.25 µg/mL (≈ 0.47 µM); MFC [4]: 128 µg/mL (≈ 241 µM); MIC ([4]; MTCC4424, 48 h): 64 µg/mL (≈ 120 µM)

Second part, led by results:

Row | MIC ([3]; 24 h) [µg/mL] | MIC ([4]; MTCC4424, 24 h) [µg/mL] | MIC [6, 12] [µg/mL] | MIC [6, 13] [µg/mL] | Reduction of MICs in combination with fluconazole [7] | MIC [9] [µg/mL] | MIC [10] [µg/mL] | Compound | Diameter of zone of inhibition [1] [mm] | Diameter of zone of inhibition [2] [mm] | hemolysis at 2 h, 25 μg/mL [5] [%] | hemolysis at 2 h, 50 μg/mL [5] [%] | hemolysis at 2 h, 100 μg/mL [5] [%] | hemolysis at 2 h, 200 μg/mL [5] [%] | hemolysis at 2 h, 400 μg/mL [5] [%] | hemolysis at 2 h, 800 μg/mL [5] [%] | hemolysis at 2 h, 1600 μg/mL [5] [%] | hemolysis at 2 h, 3200 μg/mL [5] [%] | Interaction with fluconazole [7] | zone of inhibition [8] [mm] | MFC [3] [µg/mL] | other results
6 | 200 (≈ 1220 µM) | 200 (≈ 1220 µM) | 200 (≈ 1220 µM) | 100 to 200 | up to 32 fold | 200 | 200 | C=CCc1ccc(O)c(OC)c1 [EL, Eugenol] | 22.66±1.24 | 40.33±1.69 | 1.65 ± 0.14 | 1.98 ± 0.09 | 3.02 ± 0.08 | 3.72 ± 0.16 | 4.26 ± 0.16 | 4.78 ± 0.25 | 5.6 ± 0.63 | 19 ± 0.3 | synergistic interaction | > 15 |  | MIC of agent in combination [9, 15]: 12.50 µg/mL; FICI ([9]; combination with fluconazole): 0.187; Lowering of own MIC [9]: 8 folds; MIC of agent in combination [10, 15]: 12.50 µg/mL
7 | 400 (≈ 2590 µM) | 800 (≈ 5190 µM) | 400 to 1600 (≈ 2590 to 10400 µM) | 400 to 1600 | up to 8 fold |  |  | CC(C)=CCC/C(C)=C/CO [GR, Geraniol] | 19.33±1.24 | 19.33±1.24 | 1.33 ± 0.17 | 2.16 ± 0.25 | 2.31 ± 0.26 | 2.87 ± 0.23 | 3.36 ± 0.18 | 3.85 ± 0.11 | 4.74 ± 0.34 | 14.3 ± 0.23 | synergy | > 15 |  | 
8 |  |  |  |  | up to 32 fold | 128 | 8 | OC(Cn1cncn1)(Cn1cncn1)c1ccc(F)cc1F [FLC, Fluconazole, reference compound] |  |  |  |  |  |  |  |  |  |  |  |  | 256 (≈ 836 µM) | Diameter of the zone of inhibition ([2]; antifungal drugs 10 μg/disc): 14.33±1.24 mm; MIC ([3]; 48 h): 128 µg/mL (≈ 418 µM); MFC [4]: 32 µg/mL (≈ 104 µM); MIC ([4]; MTCC4424, 48 h): 8 µg/mL (≈ 26.1 µM); MIC of agent in combination [9, 14]: 8 µg/mL; MIC of agent in combination [9, 15]: 8 µg/mL; MIC of agent in combination [10, 14]: 1 µg/mL; MIC of agent in combination [10, 15]: 1 µg/mL
